Assays:
PANC-1 [1] = assay: Cytotoxicity against human PANC1 cells after 72 hrs under normoxic condition by MTT assay; type: functional, cell-based; conditions: PANC-1, 72 h
Outline: (§1)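 PANC-1, PATU8988T and ASPC-1 cells were grown in DMEM with 10% FBS at 37 °C and 5% CO2, then seeded at 4000 cells/well. Compounds were added at various concentrations after 6 h. Normoxic plates stayed at 37 °C, 5% CO2. Hypoxic plates went into a chamber purged 10 min with 5% CO2/1% O2/94% N2, sealed, at 37 °C. After 72 h, MTT was added for 4 h, formazan dissolved in DMSO and read at 570 nm. IC50 is the mean ± SD of three independent experiments.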

PaTu 8988t [2] = assay: Selectivity index, ratio of IC50 against human PA-TU-8988T cells under normoxic condition to IC50 for human PA-TU-8988T cells under hypoxic condition; type: functional
Outline: (§2)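 Hypoxic selectivity index is IC50 (normoxia)/IC50 (hypoxia). Both IC50s come from the 72 h MTT assay in the same cell line, run under normoxia (37 °C, 5% CO2) or a sealed 1% O2/5% CO2/94% N2 chamber, each the mean of three independent experiments.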

PaTu 8988t [3] = assay: Cytotoxicity against human PA-TU-8988T cells after 72 hrs under hypoxic condition by MTT assay; type: functional, cell-based; outline: as §1
PaTu 8988t [4] = assay: Cytotoxicity against human PA-TU-8988T cells after 72 hrs under normoxic condition by MTT assay; type: functional, cell-based; outline: as §1
PANC-1 [5] = assay: Cytotoxicity against human PANC1 cells after 72 hrs under hypoxic condition by MTT assay; type: functional, cell-based; conditions: PANC-1, 72 h; outline: as §1
ASPC1 [6] = assay: Cytotoxicity against human Aspc-1 cells after 72 hrs under hypoxic condition by MTT assay; type: functional, cell-based; conditions: ASPC1, 72 h; outline: as §1
ASPC1 [7] = assay: Cytotoxicity against human Aspc-1 cells after 72 hrs under normoxic condition by MTT assay; type: functional, cell-based; conditions: ASPC1, 72 h; outline: as §1
ASPC1 [8] = assay: Selectivity index, ratio of IC50 against human Aspc-1 cells under normoxic condition to IC50 for human Aspc-1 cells under hypoxic condition; type: functional; outline: as §2
PANC-1 [9] = assay: Selectivity index, ratio of IC50 against human PANC1 cells under normoxic condition to IC50 for human PANC1 cells under hypoxic condition; type: functional; outline: as §2
PANC-1 [10] = assay: Inhibition of cancer stem cell population of human PANC1 cells assessed as CD24+/CD44+/ESA+ cell population level at 0.15 uM after 48 hrs by flow cytometric analysis (reference value: 1.7%); type: functional; design: scale not given: the % may be the effect or the level left
PANC-1 [11] = assay: Inhibition of tumorsphere formation in human PANC1 cells assessed as reduction in number of tumor spheres at 0.25 uM after 7 days; type: functional
Outline: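 Tumorsphere formation: single-cell PANC-1 suspensions were plated in ultra-low-attachment wells at 2,000 cells/mL in Complete MammoCult medium, with compound at 0.25 µM. Tumorspheres were counted after 7 days. Three repeats, mean ± SEM.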

PANC-1 [12] = assay: Antitumor activity against human PANC1 cells xenografted in BALB/c nude mouse assessed as reduction in tumor initiating cell frequency at 0.1 to 0.25 uM measured after 7 days; type: functional
Outline: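 PANC-1 cells were treated in vitro with compound (ADR at 0.5 µM) for 48 h, collected, and injected subcutaneously at limiting cell doses into 5-week-old female BALB/c nude mice. Tumor formation rate was scored after 7 days. Tumor-initiating frequency was derived by limiting-dilution analysis with Poisson statistics against vehicle.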

[13] = target: T1, Aldehyde dehydrogenase, mitochondrial (Homo sapiens) (UniProt P05091); assay: Inhibition of ALDH in human PANC1 cells assessed as aldefluor positive cells at 0.2 uM after 72 hrs by aldefluor assay (reference value: 12.5%); type: cell-based; design: scale not given: the % may be the effect or the level left
T1 sequence (whole entry): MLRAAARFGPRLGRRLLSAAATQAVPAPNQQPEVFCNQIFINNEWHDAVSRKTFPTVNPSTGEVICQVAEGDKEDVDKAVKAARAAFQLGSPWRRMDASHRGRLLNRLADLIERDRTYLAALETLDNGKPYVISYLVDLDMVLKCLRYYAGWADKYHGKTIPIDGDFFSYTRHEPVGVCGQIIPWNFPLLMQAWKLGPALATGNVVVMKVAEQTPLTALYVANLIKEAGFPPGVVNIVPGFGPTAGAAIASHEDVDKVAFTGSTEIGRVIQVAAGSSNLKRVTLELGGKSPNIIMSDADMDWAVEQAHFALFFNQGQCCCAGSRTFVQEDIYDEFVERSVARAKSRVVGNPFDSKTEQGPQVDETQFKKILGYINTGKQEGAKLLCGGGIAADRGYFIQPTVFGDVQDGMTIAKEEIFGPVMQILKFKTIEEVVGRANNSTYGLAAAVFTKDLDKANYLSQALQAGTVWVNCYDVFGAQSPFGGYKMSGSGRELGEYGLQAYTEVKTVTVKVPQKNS
Outline: (§3)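 PANC-1 cells were seeded at 5×10^4 cells/well and exposed after 6 h to compound (0.2 µM; ADR 0.5 µM) for 72 h. Living cells were suspended in assay buffer and incubated with Aldefluor substrate for 60 min at 37 °C. A parallel sample received substrate plus the ALDH inhibitor DEAB as negative control. Readout was percentage of ALDH+ cells, mean ± SEM, n = 3.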

[14] = target: T1, Aldehyde dehydrogenase, mitochondrial (Homo sapiens); assay: Inhibition of ALDH in human PANC1 cells assessed as aldefluor positive cells at 0.2 uM after 72 hrs in presence of DEAB by aldefluor assay (reference value: 0.455%); type: cell-based; design: scale not given: the % may be the effect or the level left; outline: as §3

| Structure (SMILES) | IC50 (PANC-1 [1]) [nM] | Ratio IC50 (PaTu 8988t [2]) | IC50 (PaTu 8988t [3]) [nM] | IC50 (PaTu 8988t [4]) [nM] | IC50 (PANC-1 [5]) [nM] | IC50 (ASPC1 [6]) [nM] | IC50 (ASPC1 [7]) [nM] | Ratio IC50 (ASPC1 [8]) | Ratio IC50 (PANC-1 [9]) | Activity (PANC-1 [10]) [%] | fold change (FC) (PANC-1 [11]) | fold change (FC) (PANC-1 [12]) | Activity [13] [%] | Activity [14] [%] |
| --- | --- | --- | --- | --- | --- | --- | --- | --- | --- | --- | --- | --- | --- | --- |
| C=C1/C=C/C(=O)N(C)CC(=O)N[C@@H](CC(=O)NC)C(=O)O[C@@H]([C@H](C)CCCCCCCCCCCCCC)[C@H](C)C(=O)N1 | 170 | 4.42 | 60 | 260 | 38 | 46 | 500 | 10.98 | 4.44 | 0.33 | – | – | – | – |
| COC(=O)C[C@@H]1NC(=O)CN(C)C(=O)/C=C/CNC(=O)[C@@H](C)[C@H]([C@H](C)CCCCCCCCCCCC(C)C)OC1=O | 21000 | – | – | – | 28000 | – | – | – | 0.76 | – | – | – | – | – |
| CC(=O)O[C@H]1C(=O)[C@@]2(C)[C@H]([C@H](OC(=O)c3ccccc3)[C@]3(O)C[C@H](OC(=O)[C@H](O)[C@@H](NC(=O)c4ccccc4)c4ccccc4)C(C)=C1C3(C)C)[C@]1(OC(C)=O)CO[C@@H]1C[C@@H]2O [PACLITAXEL] | – | – | – | – | – | – | – | – | – | 1.6 | – | – | – | – |
| C=C1/C=C/C(=O)N(C)CC(=O)N[C@@H](CC(=O)OC)C(=O)O[C@@H]([C@H](C)CCCCCCCCCCCC(C)C)[C@H](C)C(=O)N1 | 110 | 5.03 | 73 | 360 | 48 | 600 | 360 | 0.59 | 2.36 | 1.2 | – | – | – | – |
| C=C1/C=C/C(=O)N(C)CC(=O)N[C@@H](CC(=O)OC(C)C)C(=O)O[C@@H]([C@H](C)CCCCCCCCCCCC(C)C)[C@H](C)C(=O)N1 | 1800 | – | – | – | 700 | – | – | – | 2.6 | – | – | – | – | – |
| C=C1/C=C/C(=O)N(C)CC(=O)N[C@@H]([C@H](O)C(N)=O)C(=O)O[C@@H]([C@H](C)CCCCCCCCCCCC(C)C)[C@H](C)C(=O)N1 | 220 | 7.54 | 33 | 240 | 42 | 82 | 680 | 8.4 | 5.24 | 0.43 | 4 | 4.7 | 0.46 | 0.544 |
| C=C1/C=C/C(=O)N(CCCCCC)CC(=O)N[C@@H]([C@H](O)C(=O)OC)C(=O)O[C@@H]([C@H](C)CCCCCCCCCCCC(C)C)[C@H](C)C(=O)N1 | > 50000 | – | – | – | 7000 | – | – | – | >7.11 | – | – | – | – | – |
| CCCCCCCCCCCCCC[C@@H](C)[C@@H]1OC(=O)[C@H](CC(=O)NC2CC2)NC(=O)CN(C)C(=O)/C=C/[C@H](CO)NC(=O)[C@H]1C | > 10000 | – | – | – | > 10000 | – | – | – | – | – | – | – | – | – |
| C=C1/C=C/C(=O)N(C)CC(=O)N[C@@H](C)C(=O)O[C@@H]([C@H](C)CCCCCCCCCCCCCC)[C@H](C)C(=O)N1 | 1100 | – | – | – | 270 | – | – | – | 4.04 | – | – | – | – | – |
| C=C1/C=C/C(=O)N(C)CC(=O)N[C@@H]([C@H](O)C(=O)OCC)C(=O)O[C@@H]([C@H](C)CCCCCCCCCCCC(C)C)[C@H](C)C(=O)N1 | 160 | 3.25 | 120 | 380 | 67 | 180 | 480 | 2.64 | 2.33 | – | – | – | – | – |
| C=C1/C=C/C(=O)N(C)C(C)C(=O)N[C@@H]([C@H](O)C(=O)OC)C(=O)O[C@@H]([C@H](C)CCCCCCCCCCCC(C)C)[C@H](C)C(=O)N1 (single isomer, unassigned; 1d) | 660 | 2.86 | 380 | 1100 | 79 | 400 | 3200 | 7.87 | 8.34 | – | – | – | – | – |

Source: ChEMBL document CHEMBL4152216, “Syntheses and anti-pancreatic cancer activities of rakicidin A analogues” (Eur J Med Chem, 2018)
